Measured values published in ChEMBL document CHEMBL3785068, “Synthesis and biological evaluation of novel 6,7-dihydro-5H-cyclopenta[d]pyrimidine and 5,6,7,8-tetrahydroquinazoline derivatives as sigma-1 (σ1) receptor antagonists for the treatment of pain” (Bioorg Med Chem Lett, 2016).
pKi: −log10 of the molar value.

What was measured:
Mus musculus [1] = assay: Antinociceptive activity in Kun Ming mouse assessed as inhibition of formalin-induced pain response during phase 2 measured as licking and biting time at 80 mg/kg, ip preincubated with compound for 15 mins followed by formalin injection measured after 15 to 45 mins; format: functional
In short: (§1)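 Formalin injected intraplantar into the mouse hind paw. Licking/biting time scored in phase I (0–5 min) and phase II (15–45 min) after 80 mg/kg test dose. At least ten animals per group; mean ± SEM; two-way ANOVA with Newman-Keuls test against vehicle and formalin-alone groups.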

Mus musculus [2] = assay: Antinociceptive activity in Kun Ming mouse assessed as inhibition of formalin-induced pain response during phase 1 measured as licking and biting time at 80 mg/kg, ip preincubated with compound for 15 mins followed by formalin injection measured up to 5 mins; format: functional; in short: as §1
[3] = target: Sigma non-opioid intracellular receptor 1 (Cavia porcellus, UniProt Q60492); assay: Displacement of [3H]-(+)-pentazocine from sigma1 receptor in guinea pig brain membrane after 180 mins by liquid scintillation counter; format: cell membranes
Sequence of Sigma non-opioid intracellular receptor 1 (Q60492 whole entry): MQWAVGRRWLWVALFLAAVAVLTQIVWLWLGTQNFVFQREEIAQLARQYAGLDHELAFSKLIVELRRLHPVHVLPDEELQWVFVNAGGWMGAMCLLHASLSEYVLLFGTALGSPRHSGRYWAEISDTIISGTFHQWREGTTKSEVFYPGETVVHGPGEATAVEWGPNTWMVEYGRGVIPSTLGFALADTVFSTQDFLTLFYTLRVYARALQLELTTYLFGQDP

pKi [3] | Compound | Time (Mus musculus [1]) | Time (Mus musculus [2])
 | Cc1cc(OCCN2CCOCC2)nn1-c1ccc2ccccc2c1 | 55.4 s | 16.8 s
7.68 | CC1CCN(CCCOc2nc(-c3ccc(Cl)cc3)nc3c2CCC3)CC1 |  | 
6.86 | CN(C)CCCOc1nc(-c2ccccc2)nc2c1CCCC2 |  | 
